MBD2 inh: inhibitors of human MBD2 binding to methylated oligonucleotide; TR-FRET; inhibition, % at 4.4 µM; 0.31% of 370,000 active; AID 686964; in the data active means inhibition above about 13%
Casp6 inh: blocks human caspase-6 cleavage activity; purified caspase-6, Z-VEID-R110 cleavage fluorescence; inhibition, % at 12.5 µM; 0.53% of 350,000 active;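 active means mean inhibition across replicates at least about 35%, with every replicate also reaching that limit, limit read from the data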;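 further: 0% = median of neutral control wells and 100% = no fluorescence left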
LEDGF integ inh: blocks HIV-1 LEDGF/p75-dependent DNA integration. TR-FRET IN-LEDGF/p75 DNA integration, Eu/Cy5. inhibition, % at 3.7 µM. AID 743269. 0.64% of 370,000 active;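 active means inhibition above the screen-wide mean plus 3 SD, cut at about 13% in these data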;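 further: signal is the Cy5 over europium emission ratio at 671 and 618 nm; 0% = plate median of compound wells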
TDP2 absorb: blocks human TDP2 phosphodiesterase activity; 0.34% of 370,000 active; inhibition, % at 12.8 µM; O95551; recombinant TDP2, T5PNP hydrolysis, p-nitrophenol absorbance 415 nm;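 active means inhibition above the mean of all tested compounds plus 3 SD, set per campaign, cut at about 25% in these data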;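 further: 0% = DMSO with enzyme and 100% = buffer with substrate but no TDP2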
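Assay system: Recombinant human TDP2 | Quantity: 120 nM TDP2 per well | Incubation: 2 h at 37 °C | Signal: Epi absorbance | Evaluation: Percent inhibition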
UHRF1 MBD2 ctr: human UHRF1 methylated DNA binding inhibitors. Q96T88. UHRF1 binding to methylated oligo, TR-FRET. inhibition, % at 4.4 µM. 0.75% of 370,000 active. AID 687016; in the data active means inhibition above about 21%;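 further: UHRF1 SRA domain binding a hemimethylated CpG hairpin DNA probe; 0% = median of test compound wells and 100% = reference inhibitor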
NSD2 HMT inh: blocks human histone methyltransferase NSD2 | NSD2 peptide methylation, AlphaScreen, 120 min | inhibition, % at 12.5 µM | 0.54% of 310,000 active | AID 743445; in the data active means inhibition above about 50%
AlphaScreen art: AlphaScreen assay artifact in NSD2 counter-screen. AC35, µM (series often up to 10 µM), for the others: at the top dose activity change, negative = signal loss. 9.4% of 1,500 active. shares compounds with NSD2 HMT inh. AlphaScreen artifact counterscreen, preloaded methylated H4 peptide; call rule not given here
Starred values were filed as active, the others as inactive; · = no result given. Only some compounds are listed: those with a hit (about 1.9% of all), similar ones and a draw of the others.

SMILES	MBD2 inh	Casp6 inh	LEDGF integ inh	TDP2 absorb	UHRF1 MBD2 ctr	NSD2 HMT inh	AlphaScreen art
COC1=CC(=O)C(OC)=C(OC)C1=O	-7.4	-1.2	0.9	1.2	-6.1	100.7*	3.2%
C[C@H]1CN([C@@H](C)CO)C(=O)c2cccc(NC(=O)Nc3ccc4c(c3)OCO4)c2O[C@H]1CN(C)C	·	-1.7	·	·	·	·	·
Cc1ccc(S(=O)(=O)Nc2ccc3c(c2)C(=O)N([C@H](C)CO)C[C@H](C)[C@H](CN(C)S(=O)(=O)c2c(C)noc2C)OCCCC[C@H](C)O3)cc1	·	2.5	·	·	·	·	·
CCCNC(=O)[C@@H]1[C@@H](CO)[C@@H]2Cn3c(ccc(-c4cccc(OC)c4)c3=O)[C@H]1N2CC	·	-0.1	·	·	·	·	·
C[C@@H]1CN([C@@H](C)CO)C(=O)c2cc(C3=CCCCC3)cnc2O[C@@H]1CN(C)C(=O)Cc1cccnc1	·	-0.2	·	·	·	·	·
O=C(Oc1ccc2[nH]cc(CCN3C(=O)c4ccccc4C3=O)c2c1)c1ccco1	-0.3	-0.5	-3.4	-7.3	1.9	38.1	·
O=C(CCc1ccccc1)NCCCN1CCOCC1	0.9	·	-1.3	7.8	-2.0	98.2*	-0.2%
Cc1cc(C(=O)COc2cccc(-n3cnnn3)c2)c(C)n1-c1ccccc1	-0.9	·	-4.0	5.8	-0.1	56.0*	-0.9%
Cn1c(NC(=O)c2ccccc2)cc(=O)n(C)c1=O	-4.5	0.9	2.9	3.7	1.8	·	·
CC(C)NC(=O)Nc1ccc2c(c1)C(=O)N([C@H](C)CO)C[C@@H](C)[C@H](CN(C)CC1CCCCC1)O2	·	-3.5	·	·	·	·	·
COc1cc(/C=C/C(=O)OCC(=O)NNC(=O)c2cc(Cl)ccc2OC)ccc1O	-0.2	4.7	-1.3	-2.6	-4.0	63.0*	1.7%
O=C(N[C@H]1CC[C@@H](CCNS(=O)(=O)c2ccccc2)O[C@H]1CO)c1cnccn1	·	0.1	·	·	·	·	·
C=CCn1c(SCc2ccc(C#N)cc2)nnc1-c1ccc(C)cc1	-2.6	·	0.4	-5.8	2.8	61.2*	-2.3%
CN(C)C(=O)c1ccc(-c2ccc3c(c2)[C@H]2[C@H](CCN2C(=O)C2CCCC2)[C@H](CO)N3C)cc1	·	-0.7	·	·	·	·	·
O=C(/C=C/c1ccc(-c2ccccc2)cc1)NCc1cccnc1	4.1	-1.6	2.1	0.1	-0.8	62.1*	-1.8%
N#Cc1cc([N+](=O)[O-])ccc1Oc1ccc(-c2nnco2)cc1	0.5	0.8	2.6	-0.2	-1.8	-1.5	·
CCN(CC)CCCNC1=C(Cl)C(=O)c2ccccc2C1=O	-14.5	38.5*	-0.7	6.2	-9.6	112.0*	-5.3%
Cn1c2ccccc2c2cc(/C=N/NC(=O)c3cc(O)cc(O)c3)ccc21	6.7	4.5	3.7	-6.4	4.2	-1.1	·
CCOc1ccc(Br)cc1/C(C)=N\NC1=NCCN1	0.5	·	-1.3	1.0	-2.8	8.0	·
CCOc1cc(N2CCOCC2)c(OCC)cc1NC(=O)c1cnccn1	0.3	2.7	-5.0	-10.0	4.8	64.3*	-7.3%
Nc1cc(S(=O)(=O)O)cc2ccc(S(=O)(=O)O)cc12	-5.4	56.9*	6.5	20.9	4.9	102.0*	-0.3%
O=C(NC1CCCC1)C(c1cccnc1)N(Cc1ccccc1F)C(=O)c1csnn1 (configuration not stated)	1.5	0.3	0.1	7.0	-2.2	-4.4	·
CCN1CCCC1CNC(=O)c1ccc2c(c1)N(Cc1ccccc1F)C(=O)c1ccccc1S2(=O)=O (configuration not stated)	-4.6	-15.7	-2.1	-4.3	-2.6	15.4	·
C/C(=N\NC(=O)c1nnn(-c2nonc2N)c1C)c1ccc(-c2ccccc2)cc1	-0.4	-8.1	2.2	1.2	0.5	98.8*	-1.2%
O=C(CCN1CCOCC1)NCC1COc2ccccc2O1 (configuration not stated)	2.1	·	3.6	2.7	2.1	56.3*	-2.4%
COc1ccccc1N1CCN(c2ccc3cc(S(=O)(=O)N4CCCCC4)ccc3n2)CC1	-1.4	0.4	1.8	-16.1	3.4	-3.6	·
COc1ccc(N(CC(=O)NCCSc2ccccn2)S(C)(=O)=O)cc1	-0.6	-2.8	-1.0	11.6	3.1	126.6*	-3.0%

Screening results as filed in PubChem BioAssay.
